In assay [1] the target is Protease (Human immunodeficiency virus 1, UniProt Q9YQ12). In words: Inhibition of HIV1 protease.
Assay [2] relates to Human immunodeficiency virus 1. In words: Antiviral activity against HIV1 LAI in human MT2 cells after 7 days by MTT assay. In kind it is functional, organism-based. As to conditions: Human immunodeficiency virus 1, LAI, MT2, 168 h. A digest of the protocol: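 Human T-lymphoid MT-2 cells were exposed to 100 TCID50 of HIV-1LAI and cultured in the presence of each protease inhibitor. IC50 was determined by MTT assay. Values are means of at least three experiments.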
On the technique in general: Tetrazolium dyes change colour on reduction, which living cells bring about.

For assay [3], the system named is Human immunodeficiency virus 1. In words: Antiviral activity against multi drug-resistant HIV1 isolate of subtype TM in PHA-stimulated human PBMC assessed as inhibition of p24 antigen production. Type of assay: functional, organism-based. As to conditions: Human immunodeficiency virus 1, isolate TM.
The test system of assay [4] is Human immunodeficiency virus 1. In words: Ratio of IC50 for multi drug-resistant HIV1 isolate of subtype TM to IC50 for wild type HIV1 isolate ERS104pre. In kind it is functional. Summed up:
(§1)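 Each assay run in duplicate; values are means (±1 SD) from two or three independent experiments. Fold change is the IC50 against each drug-resistant isolate divided by the IC50 against wild-type HIV-1 ERS104pre.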

Assay [5] deals with Human immunodeficiency virus 1. In words: Ratio of IC50 for multi drug-resistant HIV1 isolate of subtype C to IC50 for wild type HIV1 isolate ERS104pre. Type of assay: functional. A digest of the protocol:
as §1

Assay [6] has as its system Human immunodeficiency virus 1. In words: Antiviral activity against multi drug-resistant HIV1 isolate of subtype C in PHA-stimulated human PBMC assessed as inhibition of p24 antigen production. Type of assay: functional, organism-based. The following applies: Human immunodeficiency virus 1, isolate C.
In assay [7] the test system is Human immunodeficiency virus 1. In words: Antiviral activity against multi drug-resistant HIV1 isolate of subtype JSL in PHA-stimulated human PBMC assessed as inhibition of p24 antigen production. Type of assay: functional, organism-based. The following applies: Human immunodeficiency virus 1, isolate JSL.
For assay [8], the system named is Human immunodeficiency virus 1. In words: Antiviral activity against multi drug-resistant HIV1 isolate of subtype G in PHA-stimulated human PBMC assessed as inhibition of p24 antigen production. Type of assay: functional, organism-based. The following applies: Human immunodeficiency virus 1, isolate G.
The subject of assay [9] is Human immunodeficiency virus 1. In words: Antiviral activity against wild type HIV1 isolate ERS104pre in PHA-stimulated human PBMC assessed as inhibition of p24 antigen production. As to conditions: Human immunodeficiency virus 1, isolate ERS104pre. In kind it is functional, organism-based.
Assay [10] deals with Human immunodeficiency virus 1. In words: Ratio of IC50 for multi drug-resistant HIV1 isolate of subtype MM to IC50 for wild type HIV1 isolate ERS104pre. In kind it is functional. A digest of the protocol: as §1
The test system of assay [11] is Human immunodeficiency virus 1. In words: Antiviral activity against multi drug-resistant HIV1 isolate of subtype MM in PHA-stimulated human PBMC assessed as inhibition of p24 antigen production. The following applies: Human immunodeficiency virus 1, isolate MM. In kind it is functional, organism-based.
Assay [12] concerns Human immunodeficiency virus 1. In words: Ratio of IC50 for multi drug-resistant HIV1 isolate of subtype G to IC50 for wild type HIV1 isolate ERS104pre. Type of assay: functional. Summed up: as §1
The test system of assay [13] is Human immunodeficiency virus 1. In words: Ratio of IC50 for multi drug-resistant HIV1 isolate of subtype JSL to IC50 for wild type HIV1 isolate ERS104pre. In kind it is functional. Summed up:
as §1

The source of these data is ChEMBL document CHEMBL1159037, “Synthesis and biological evaluation of novel allophenylnorstatine-based HIV-1 protease inhibitors incorporating high affinity P2-ligands” (Bioorg Med Chem Lett, 2010).

Protease, sequence (Q9YQ12 whole entry): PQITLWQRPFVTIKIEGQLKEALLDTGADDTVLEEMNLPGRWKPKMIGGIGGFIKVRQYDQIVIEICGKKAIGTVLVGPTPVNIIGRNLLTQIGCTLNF

Regarding `Cc1ccccc1CNC(=O)[C@H]1N(C(=O)[C@@H](O)[C@H](Cc2ccccc2)NC(=O)O[C@@H]2C[C@@H]3CCO[C@@H]3C2)CSC1(C)C`, the affinity in assay [1] corresponds to a Ki of 0.29 nM. Further, the IC50 in assay [2] was found to be 13 nM.

In assay [1], `Cc1ccccc1CNC(=O)[C@H]1N(C(=O)[C@@H](O)[C@H](Cc2ccccc2)NC(=O)O[C@H]2CCOC2)CSC1(C)C` registered a Ki of 0.21 nM. This molecule gave an IC50 in assay [2] of 20 nM.

In turn, `Cc1ccccc1CNC(=O)[C@H]1N(C(=O)[C@@H](O)[C@H](Cc2ccccc2)NC(=O)O[C@@H]2CCOCOC2)CSC1(C)C` showed a Ki in [1] of 0.78 nM.

Turning to `COC(=O)N[C@H](C(=O)N[C@@H](Cc1ccccc1)[C@@H](O)CN(Cc1ccc(-c2ccccn2)cc1)NC(=O)[C@@H](NC(=O)OC)C(C)(C)C)C(C)(C)C` [ATAZANAVIR], the 50% inhibitory concentration (IC50) in assay [3] amounted to 47 nM; in assay [6] it was 45 nM; in [7], 635 nM; in [8], 29 nM; in assay [9] it was 3 nM; in [11] it was 40 nM. The “Ratio IC50” value in [4] amounted to 16; in assay [5], 15; in assay [10], 13; in assay [12] it was 10; in assay [13], 212.

In assay [1], `COc1ccc(CNC(=O)[C@H]2N(C(=O)[C@@H](O)[C@H](Cc3ccccc3)NC(=O)O[C@H]3CO[C@H]4OCC[C@H]43)CSC2(C)C)c(C)c1` had a Ki of 2.03 nM. This molecule gave an IC50 in assay [2] of 51 nM.

In assay [1], `Cc1ccccc1CNC(=O)[C@H]1N(C[C@@H](O)[C@H](Cc2ccccc2)NC(=O)O[C@H]2CO[C@H]3OCC[C@H]32)CSC1(C)C` showed a Ki of 2.6 nM.

Take `Cc1ccccc1CNC(=O)[C@H]1N(C(=O)[C@@H](O)[C@H](Cc2ccccc2)NC(=O)O[C@@H]2C[C@@H]3OCO[C@@H]3C2)CSC1(C)C`: the affinity in assay [1] corresponds to a Ki of 0.65 nM.

On to `Cc1ccccc1CNC(=O)[C@H]1N(C[C@@H](O)[C@H](Cc2ccccc2)NC(=O)O[C@H]2CCOC2)CSC1(C)C`, for which affinity in assay [1] was put at a Ki of 86.2 nM.

In the case of `CC(C)CN(C[C@@H](O)[C@H](Cc1ccccc1)NC(=O)O[C@H]1CCOC1)S(=O)(=O)c1ccc(N)cc1`, the IC50 in assay [3] came to 406 nM; in assay [6] it was 346 nM; in assay [8] it was 392 nM; in [9], 45 nM; in assay [11], 313 nM. Also, the “Ratio IC50” value came to 9 in assay [4]; 8 in assay [5]; 7 in assay [10]; 9 in assay [12]; 12 in assay [13].

For the molecule `Cc1ccccc1CNC(=O)[C@H]1N(C(=O)[C@@H](O)[C@H](Cc2ccccc2)NC(=O)O[C@H]2CO[C@H]3OCC[C@H]32)CSC1(C)C`, the IC50 was 64 nM in assay [3]; 61 nM in [6]; 235 nM in [7]; 29 nM in [8]; 31 nM in [9]; 42 nM in assay [11]. In [2], this molecule gave an IC50 of 9 nM. Moreover, the “Ratio IC50” value was 2 in assay [4]; 2 in assay [5]; 1 in assay [10]; 1 in assay [12]; 8 in [13]. In [1], this molecule came in with a Ki of 0.0052 nM.

Consider `Cc1cc(N)ccc1CNC(=O)[C@H]1N(C(=O)[C@@H](O)[C@H](Cc2ccccc2)NC(=O)O[C@H]2CO[C@H]3OCC[C@H]32)CSC1(C)C`, for which, in assay [1], the affinity, expressed as Ki, was 1.01 nM. In addition, the half-maximal inhibitory concentration (IC50) in assay [2] is 530 nM.

In assay [1], `Cc1cc(CO)ccc1CNC(=O)[C@H]1N(C(=O)[C@@H](O)[C@H](Cc2ccccc2)NC(=O)O[C@H]2CO[C@H]3OCC[C@H]32)CSC1(C)C` gave a Ki of 0.31 nM. Also, the IC50 in [2] is 230 nM.

In general, Ki refers to a dissociation constant, usually derived from enzyme kinetics or from competition with a known ligand. Low values mean tighter binding, high ones weaker binding. A word on the IC50: it is the concentration that inhibits the measured activity by half.
